# According to article PMC6500982 (Cancer Science, 2019):
# Entries after “also recorded” stand apart in the source; their conditions may differ.
# Legend:
# [1] = molecular target: Bruton's tyrosine kinase (BTK) (Homo sapiens, UniProt Q06187); assay type: in vivo
# Summary of the method: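 PBMCs isolated from blood drawn pre-dose and 2 hours post-dose on Cycle 1 Day 1 were analysed by western blot with anti-pBTK, anti-BTK and anti-β-actin antibodies. pBTK band intensity was quantified by imaging analyzer, normalised to β-actin, and expressed relative to the pre-dose Day 1 level (set as 100%).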
# [2] = test system: TMD8 transplanted mouse tumor model; details: cited from earlier work
# [3] = test system: ABC‐DLBCL cell line, TMD8; details: cited from earlier work
# [4] = test system: relapsed/refractory B‐cell NHL and CLL; assay: Efficacy; assay type: in vivo, human; details: for Partial response (VGPR or PR): includes lymphocytosis assessed as modified PR
# Summary of the method: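 Open-label, multicenter, non-randomised study in Japanese adults (≥20 y) with relapsed/refractory B-cell NHL (DLBCL, MCL, FL, MZL, WM/LPL) or CLL/SLL. Oral test compound was given at 160, 320 or 480 mg QD, or 300 mg BID, until progression, unacceptable AEs or consent withdrawal. Best response was graded per International Workshop Criteria for NHL, WM and CLL. ORR was CR plus PR, including PR with residual lymphocytosis, with Clopper–Pearson 95% CIs. Analysis included all patients receiving ≥1 dose.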
# [5] = DLBCL, 3 patients who received 300 mg BID
# Bruton's tyrosine kinase (BTK), sequence (Q06187 whole entry): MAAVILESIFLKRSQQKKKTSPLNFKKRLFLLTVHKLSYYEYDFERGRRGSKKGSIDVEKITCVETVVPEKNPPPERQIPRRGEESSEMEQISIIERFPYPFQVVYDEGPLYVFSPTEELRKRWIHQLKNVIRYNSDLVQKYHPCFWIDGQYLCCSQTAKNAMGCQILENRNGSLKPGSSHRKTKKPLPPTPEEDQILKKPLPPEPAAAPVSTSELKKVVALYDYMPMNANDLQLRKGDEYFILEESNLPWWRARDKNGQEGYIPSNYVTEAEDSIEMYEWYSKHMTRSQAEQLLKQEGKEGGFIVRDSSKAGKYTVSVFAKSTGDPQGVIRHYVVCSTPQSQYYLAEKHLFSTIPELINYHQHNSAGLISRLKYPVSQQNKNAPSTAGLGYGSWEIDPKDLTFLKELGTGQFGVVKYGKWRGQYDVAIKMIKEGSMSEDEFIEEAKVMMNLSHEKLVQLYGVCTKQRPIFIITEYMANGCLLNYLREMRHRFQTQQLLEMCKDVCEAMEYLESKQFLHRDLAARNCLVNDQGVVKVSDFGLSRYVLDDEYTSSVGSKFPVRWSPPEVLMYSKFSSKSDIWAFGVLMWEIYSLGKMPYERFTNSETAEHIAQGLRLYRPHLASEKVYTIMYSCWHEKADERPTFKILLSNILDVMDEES
structure (smiles),measurement,setting,value
CC#CC(=O)N1CC[C@@H](n2c(=O)n(-c3ccc(Oc4ccccc4)cc3)c3c(N)ncnc32)C1 [tirabrutinib],Expression level of pBTK in PBMC,"[1]; 11 patients with confirmed basal pBTK expression, doses ≥160 mg QD",suppressed the expression level of pBTK in all 11 patients; also recorded: fully suppressed
same,pBTK suppression,"[1]; patients other than the CLL patient, 2 hours post–dose on Day 1 of Cycle 1",Complete suppression
same,Cytostatic properties in vivo,[2],cytostatic properties
same,Cytostatic properties in vitro,[3],cytostatic properties
same,"Complete response (CR, CRu, CRi)",[4]; 160 mg QD N = 3,1 (33.3) n (%)
same,"Overall response (CR, CRu, CRi, VGPR or PR)",[4]; 160 mg QD N = 3,3 (100.0) n (%)
same,Partial response (VGPR or PR),[4]; 160 mg QD N = 3,2 (66.7) n (%)
same,"Complete response (CR, CRu, CRi)",[4]; 300 mg BID N = 7,3 (42.9) n (%)
same,"Overall response (CR, CRu, CRi, VGPR or PR)",[4]; 300 mg BID N = 7,4 (57.1) n (%)
same,Partial response (VGPR or PR),[4]; 300 mg BID N = 7,1 (14.3) n (%)
same,"Complete response (CR, CRu, CRi)",[4]; 320 mg QD N = 3,2 (66.7) n (%)
same,"Overall response (CR, CRu, CRi, VGPR or PR)",[4]; 320 mg QD N = 3,3 (100.0) n (%)
same,Partial response (VGPR or PR),[4]; 320 mg QD N = 3,1 (33.3) n (%)
same,"Complete response (CR, CRu, CRi)",[4]; 480 mg QD N = 4,0 (.0) n (%)
same,"Overall response (CR, CRu, CRi, VGPR or PR)",[4]; 480 mg QD N = 4,3 (75.0) n (%)
same,Partial response (VGPR or PR),[4]; 480 mg QD N = 4,3 (75.0) n (%)
same,Median progression‐free survival,[4]; Cohort 3 (480 mg QD),109 days
same,Median progression‐free survival,"[4]; Cohorts 1, 2 and 4",not estimable
same,Number of CR,[4]; DLBCL (5 patients),2
same,"Best overall response CR, number of patients",[4]; [5],2 patients
same,"Best overall response stable disease, number of patients",[4]; [5],1 patient
same,Number of CR,[4]; FL (5 patients),1
same,Number of CR,[4]; MCL (4 patients),3
same,"Complete response (CR, CRu, CRi)",[4]; Total N = 17,6 (35.3) n (%)
same,"Overall response (CR, CRu, CRi, VGPR or PR)",[4]; Total N = 17,13 (76.5) n (%)
same,Partial response (VGPR or PR),[4]; Total N = 17,7 (41.2) n (%)
same,Overall response rate (≥PR),[4]; all patients (13/17),76.5%
same,Patients with early response within 1 month after beginning of treatment,[4]; of 13 patients who achieved PR or more,8 patients
